TAAR1 ag: human TAAR1 agonism. CHO RD-HGA16 TAAR1, Fluo-8 calcium fluorescence; vehicle wells 0%, saturating PEA agonist 100%. activation, % at 3 µM. 0.99% of 360,000 active. Q96RJ0;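 active = activation above the mean activation of all test compounds in the run plus 3 SD, cut at about 38% in these data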
Target sequence (Q96RJ0 whole entry, looked up): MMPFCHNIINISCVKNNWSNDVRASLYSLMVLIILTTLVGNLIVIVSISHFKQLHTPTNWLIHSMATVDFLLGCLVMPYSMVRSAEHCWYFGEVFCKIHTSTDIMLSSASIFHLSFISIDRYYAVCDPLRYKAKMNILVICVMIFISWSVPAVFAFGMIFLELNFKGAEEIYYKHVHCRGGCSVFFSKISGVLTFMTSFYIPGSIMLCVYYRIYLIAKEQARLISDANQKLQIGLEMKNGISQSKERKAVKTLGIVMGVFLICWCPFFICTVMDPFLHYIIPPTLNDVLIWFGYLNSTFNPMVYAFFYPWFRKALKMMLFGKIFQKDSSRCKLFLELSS
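Signal – calcium-sensitive Fluo-8 signal, excitation 470-495, emission 515-575 nm · System – RD-HGA16 (CHO) cells co-expressing Gα16 and hTAAR1 · Incubation – 17-24 h seeding, 75 min 37 °C dye, 30 min RT · Compound dosing – 3 µM single concentration · Repeats – no replicates (n 1)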
OX1R antag-1: blocks the human orexin 1 receptor; O43613; OX1R-expressing cells, FRET antagonist read-out; inhibition, % at 6.6 µM; 1.8% of 330,000 active; AID 485270; in the data active = inhibition mostly above about 38%, no sharp cut-off; inactive = mostly below about 40%;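 note: 0% = agonist challenge alone and 100% = reference antagonist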
TAAR1 antag: antagonists of human TAAR1. Q96RJ0. CHO RD-HGA16 TAAR1, Fluo-8 calcium fluorescence, antagonist. inhibition, % at 3 µM. 1.5% of 360,000 active. AID 624466;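 active = inhibition above a per-plate cutoff, the mean inhibition of test compounds on that plate plus 3 SD, cut at about 49% in these data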;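 note: 0% = DMSO plus EC80 beta-PEA response and 100% = DMSO alone without agonist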
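Test system: hTAAR1-expressing CHO RD-HGA16 cells, Gα16-coupled; Probe or stimulus: EC80 β-phenethylamine stimulus; Compound dosing: single nominal final test compound concentration of 3 µM; Timing: 140 s kinetic read after compound, 140 s after agonist; Signal: Fluo-8 calcium-sensitive fluorescence; Measure: % inhibition of agonist calcium response; Controls: DMSO and EC80 PEA controls.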
GalR3 antag: blocks the human galanin receptor 3; HEK293 GalR3-CNG cAMP membrane potential fluorescence; galR3 body fused to GalR1 C-terminus; inhibition, % at 3 µM; 0.44% of 360,000 active; AID 651719;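 active = inhibition above the screen-wide average plus 3 SD, cut at about 13% in these data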;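 note: forskolin and galanin both at EC90 stimulate the cells; cAMP rise reported by CNG channel membrane potential dye signal; 0% = forskolin plus galanin with DMSO and 100% = forskolin alone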
Target sequence (O60755 1-299 limits assumed): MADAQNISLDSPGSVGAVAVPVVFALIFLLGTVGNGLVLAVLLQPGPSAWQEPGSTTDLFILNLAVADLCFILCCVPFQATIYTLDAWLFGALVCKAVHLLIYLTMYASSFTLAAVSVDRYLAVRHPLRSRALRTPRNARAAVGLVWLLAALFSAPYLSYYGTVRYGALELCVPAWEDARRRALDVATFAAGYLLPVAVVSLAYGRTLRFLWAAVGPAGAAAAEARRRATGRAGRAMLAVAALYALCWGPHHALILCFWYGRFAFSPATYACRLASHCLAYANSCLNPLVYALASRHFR
CHO parental Ca: counter-screen for OX1R antagonists: effect in parental CHO cells. parental CHO-K1, ATP-induced calcium, Fluo-8 fluorescence. inhibition, % at 5.6 µM. 0.63% of 330,000 active. AID 463079;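 active = inhibition above that plate's mean sample inhibition plus 3 SD, cut at about 26% in these data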;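 note: 0% = ATP-challenged DMSO wells and 100% = DMSO wells without ATP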
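Assay system – parental CHO cells · Reagent – ATP stimulus · Detection – intracellular calcium via Fluo-8 no-wash fluorescent dye · Evaluation – percent inhibition of ATP-evoked calcium rise, normalized to controls · Controls – ATP wells versus no-ATP DMSO wells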
OX1R antag-2: antagonists of human orexin 1 receptor. inhibition, % at 5 µM. 0.43% of 330,000 active. CHO/OX1R cells, Fluo-8 calcium fluorescence, orexin A. O43613;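 active = inhibition above its plate's threshold, mean inhibition of all tested compounds on the plate plus 3 SD, cut at about 37% in these data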;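 note: 0% = orexin A challenge wells and 100% = SB-334867-A antagonist wells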
TAAR1 ag confirm: confirmation of human TAAR1 agonists; shares compounds with TAAR1 ag; CHO RD-HGA16 TAAR1, Fluo-8 calcium fluorescence; scaled: DMSO 0%, maximal phenethylamine 100%; activation, % at 3 µM; 82% of 2,400 active;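 active = activation above a cutoff set at the run's mean compound activation plus 3 SD, cut at about 39% in these data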
Ga16 ag counter: counter-screen for TAAR1 agonists: nonselective agonists in parental cells. shares compounds with TAAR1 ag. CHO-Ga16 parental, Fluo-8 calcium fluorescence; normalized to maximal ATP response, DMSO zero. activation, % at 3 µM. 50% of 2,400 active. AID 651787;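 active = activation above the run cutoff, the mean activation over all tested wells plus 3 SD, cut at about 12% in these data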;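 note: 0% = DMSO wells and 100% = maximal ATP response on the peak over basal ratio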
TAAR1 desensitize: TAAR1 response desensitization, agonist counter-screen. shares compounds with TAAR1 ag. CHO RD-HGA16 hTAAR1, Fluo-8 calcium, beta-PEA response inhibition. inhibition, % at 3 µM. 46% of 2,400 active. AID 651951;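 active = inhibition above the run cutoff, the mean inhibition of all test compounds plus 3 SD, cut at about 49% in these data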;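 note: beta-PEA stimulus applied at its EC80; loss of beta-PEA calcium signal after compound pretreatment read as receptor desensitization; 0% = DMSO with beta-PEA at EC80 and 100% = DMSO alone without agonist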
Ga16 antag count: counter-screen for TAAR1 agonists: nonselective Ga16 antagonists; 39% of 2,400 active; shares compounds with TAAR1 ag; CHO-Ga16 ATP-induced calcium, Fluo-8 fluorescence; inhibition, % at 3 µM;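 active = inhibition above the plate's mean compound inhibition plus 3 SD, computed per plate, cut at about 22% in these data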;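 note: 0% = EC80 ATP with DMSO and 100% = DMSO wells without ATP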
Numbers without * were called inactive; . = not tested or not shown. Shown are actives, neighbours in structure and some others; about 4.2% of the full set was active somewhere.

SMILES | TAAR1 ag | OX1R antag-1 | TAAR1 antag | GalR3 antag | CHO parental Ca | OX1R antag-2 | TAAR1 ag confirm | Ga16 ag counter | TAAR1 desensitize | Ga16 antag count
Cc1ccc(O)c(C(=O)CC(=O)c2ccc(Cl)cc2)c1 | 54.5* | 12.0 | 20.3 | -13.2 | -20.7 | -14.6 | 43.2* | 22.9* | 50.8* | 37.0*
CC(C)(C)C1CCc2onc(C(=O)NC3CCCC3)c2C1 (stereo not drawn) | 45.1* | 7.5 | -24.4 | -6.5 | -22.8 | -29.0 | 71.0* | 38.6* | 9.1 | 5.1
O=C(NCc1ccc(F)cc1)N1[C@H]2CC[C@@H]1C=C(c1ccc(F)cc1OCc1ccccc1)C2 | 1.1 | . | 15.0 | -1.2 | . | . | . | . | . | .
CC(C)CN(C(=O)CCc1ccccc1Cl)c1c(N)n(Cc2ccccc2)c(=O)[nH]c1=O | -0.4 | 5.5 | -0.5 | -4.6 | -25.6 | -14.1 | . | . | . | .
COCCN(C(=O)COC(=O)CCOc1ccccc1)c1c(N)n(Cc2ccccc2)c(=O)[nH]c1=O | . | 5.5 | . | . | 4.4 | -8.2 | . | . | . | .
O=C(NC(=S)NNC(=O)c1cc2ccccc2cc1O)c1ccco1 | 75.0* | 53.0 | 1.7 | -0.8 | -11.0 | -1.6 | 43.7* | 36.9* | 23.8 | 25.4*
O=C(O)c1ccccc1Nc1ccc([N+](=O)[O-])cc1C(=O)O | 1.3 | 14.8 | -8.5 | 4.1 | -20.6 | 13.8 | . | . | . | .
O=S1(=O)CC(N2CCCC2)CN1CCc1ccccc1 (stereo not drawn) | 56.2* | . | -7.2 | -6.4 | . | . | 45.0* | 0.0 | 6.0 | 16.1
Cc1nnc(SCC(=O)NC2CCCC2)n1CCc1ccccc1 | 5.2 | 31.5 | -9.7 | -7.3 | -13.3 | -6.8 | . | . | . | .
Cc1cc(C(=O)CN2C(=O)C(=O)N(C3CCCC3)C2=O)c(C)n1CCc1ccccc1 | 48.6* | . | 28.3 | -5.2 | . | . | 79.6* | 0.9 | 54.6* | 15.3
CC1=NOC(=O)/C1=C\c1ccc(-c2ccccc2Br)o1 | 45.8* | . | 75.3* | -4.2 | . | . | 31.7 | 28.6* | 56.0* | 65.1*
O=C(Nc1ccc2ccccc2n1)c1ccccc1 | 2.2 | 1.7 | 2.5 | -8.4 | -7.5 | -8.8 | . | . | . | .
CC(Cc1ccccc1)N/C=C1/CC(=O)NC1=O (stereo not drawn) | 83.3* | 9.2 | 54.3* | -1.8 | 2.3 | -3.6 | 91.0* | 2.9 | 39.9 | -2.2
Cc1ccc2c(c1)[C@H]1[C@H](CO2)[C@H](c2ccccc2)[C@]2(C)C(=O)N(CC3CCCO3)CC(=O)N12 (stereo partly drawn) | 9.1 | 7.7 | -12.3 | 4.1 | -12.4 | -28.1 | . | . | . | .
COc1ccc(C(=O)NC(=S)NNC(=O)COc2ccccc2)cc1 | 45.6* | 23.9 | -21.4 | 3.9 | -6.0 | -18.6 | 66.3* | 52.0* | 19.6 | 23.2*
CN(CCc1ccccc1)c1cc2c(c3c1ccn3C)C1CCC2O1 (stereo not drawn) | 77.8* | . | 69.0* | -4.7 | . | . | 94.1* | 1.9 | 78.5* | 5.1
NC(N)=N/N=C/c1ccc(OS(=O)(=O)c2ccccc2)cc1 | 13.8 | 9.2 | -16.4 | -11.4 | 0.7 | -2.0 | . | . | . | .
COc1cc(/C=C2\SC(=S)N(CC(=O)Nc3ccccn3)C2=O)cc(OC)c1OC | 86.8* | 19.0 | 4.0 | -0.5 | -17.8 | -24.0 | 113.9* | 66.6* | 64.1* | 29.6*
O=C1c2cccc3c(O)ccc(c23)C(=O)N1c1ccc(Cl)cc1 | 235.0* | 19.1 | 59.1* | -9.8 | 68.9* | 84.6* | 129.1* | 120.8* | 75.2* | 70.2*
Cc1cc(C(=O)CN2C(=O)C(=O)N(C3CCCC3)C2=O)c(C)n1CCc1ccc(F)cc1 | 72.1* | 8.1 | 13.3 | -5.3 | -20.8 | -27.2 | 82.0* | 2.2 | 53.8* | 15.4
Cc1nn(C(=O)CCC(=O)NCCc2ccccc2)c2ccccc12 | . | 12.2 | . | -4.6 | -1.4 | -12.0 | . | 4.5 | . | 8.3
COc1ccccc1NC(=O)Nc1nc(C(N)Cc2ccccc2)cs1 (stereo not drawn) | 19.7 | . | 28.7 | -5.4 | . | . | . | . | . | .
Clc1ccc(-c2ccc(C=Nc3ccc(N4CCOCC4)cc3)o2)cc1 | 54.0* | 31.6 | -1.9 | -1.6 | -10.5 | -9.0 | 27.3 | 15.0* | 15.9 | 18.0
FC(F)(F)c1cc(CCN2CCNC[C@@H]2Cc2ccccc2)cc(C(F)(F)F)c1 | 57.1* | -0.7 | -0.6 | -2.4 | 6.1 | -8.5 | 58.5* | 16.7* | 32.6 | 18.5
CC(C)(C)c1cc(-c2ccccc2)no1 | 17.7 | 0.0 | -5.2 | -7.6 | -15.0 | -12.4 | . | . | . | .
SMILES | TAAR1 ag | OX1R antag-1 | TAAR1 antag | GalR3 antag | CHO parental Ca | OX1R antag-2 | TAAR1 ag confirm | Ga16 ag counter | TAAR1 desensitize | Ga16 antag count
Cc1cc(C)nc(OC(C(=O)O)C(OCC(C)C)(c2ccccc2)c2ccccc2)n1 (stereo not drawn) | 108.4* | 3.1 | 4.3 | -1.7 | -14.9 | -10.1 | 125.0* | 74.4* | 20.8 | 8.3
O=C(O)c1ccccc1C(=O)NCC(O)c1ccccc1 (stereo not drawn) | 71.6* | 12.7 | 7.2 | 3.5 | -25.7 | -8.1 | 95.9* | 2.4 | 62.4* | 4.4
COc1ccc(NC(=O)Nc2cccc(OC)c2)cc1 | 2.3 | -0.4 | 8.3 | -3.5 | 5.5 | -9.7 | . | . | . | .
CC(C)CC1C(=O)N(Cc2cn(CCC3OCCO3)nn2)CCS(=O)(=O)N1Cc1ccc(-c2cccc(CO)c2)cc1 (stereo not drawn) | 11.9 | . | 34.8 | -4.5 | . | . | . | . | . | .
CCN(CC)S(=O)(=O)c1ccc(F)cc1 | 3.0 | 9.4 | -17.2 | -3.8 | 5.3 | 11.6 | . | . | . | .
O=C(Nc1ccccc1C(=O)NCCCN1CCOCC1)c1ccc(F)cc1F | 0.8 | -3.3 | -4.6 | 0.3 | -10.9 | -18.1 | . | . | . | .
O=C(Nc1nccs1)c1nc[nH]c1C(=O)N1CCc2ccccc2C1 | 81.8* | 0.2 | 81.6* | -5.6 | -7.8 | -21.7 | 103.0* | 3.7 | 94.0* | 8.1
Cc1ccc(Cl)c(NC(=O)COC(=O)CNS(=O)(=O)/C=C/c2ccccc2)c1Cl | 73.1* | 23.1 | 17.8 | -0.7 | 2.7 | -14.1 | 0.7 | 4.2 | 23.3 | 13.4
O=C(NN1CCOCC1)c1ccc(Br)s1 | 2.6 | 0.9 | -11.3 | -3.7 | 13.9 | 11.3 | . | . | . | .
Cc1c(C(=O)c2ccc(Br)cc2)c(=O)n(C)c(=O)n1C | 1.9 | 3.3 | -16.2 | 4.4 | 3.2 | -14.1 | . | . | . | .

Screening results: PubChem, The Scripps Research Institute Molecular Screening Center
